Laboratory results reported in ChEMBL document CHEMBL1914457, “Syntheses of phenylpyrazolodiazepin-7-ones as conformationally rigid analogs of aminopyrazole amide scaffold and their antiproliferative effects on cancer cells” (Bioorg Med Chem, 2011).

Columns and labels:
[1] = Growth inhibition of human A375P cells after 24 hrs by MTT assay; type: functional
Procedure, shortened: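 A375P cells grown in DMEM with 10% FBS and 1% penicillin/streptomycin at 37 °C, 5% CO2. Cells lifted with 0.05% trypsin-0.02% EDTA, seeded at 5 × 10^3 cells/well and held 24 h before treatment. Compounds given as a threefold serial dilution over 12 points. Viability read by MTT reduction (CellTiter 96) as absorbance at 590 nm; IC50 fitted from the curve.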

U-937 = assay: Growth inhibition of human U937 cells after 24 hrs by thiazolyl blue tetrazolium bromide staining-based MTT assay; type: functional; details: U-937, 24 h
Procedure, shortened: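 U937 cells kept in RPMI 1640 with 10% FBS, 1% penicillin/streptomycin and 25 mM HEPES at 37 °C, 5% CO2. Seeded at 5 × 10^3 cells/well and incubated 24 h before treatment. Compounds given as a threefold serial dilution over 12 points. Viability read by MTT reduction with thiazolyl blue tetrazolium bromide as absorbance at 570 nm.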

[2] = target: T1, Serine/threonine-protein kinase mTOR (Homo sapiens, UniProt P42345); assay: Inhibition of MTOR
[3] = target: T2, RAF proto-oncogene serine/threonine-protein kinase (Homo sapiens, UniProt P04049); assay: Inhibition of human CRAF using [gamma-33P]ATP after 40 mins by scintillation counting
T2 sequence (P04049 whole entry): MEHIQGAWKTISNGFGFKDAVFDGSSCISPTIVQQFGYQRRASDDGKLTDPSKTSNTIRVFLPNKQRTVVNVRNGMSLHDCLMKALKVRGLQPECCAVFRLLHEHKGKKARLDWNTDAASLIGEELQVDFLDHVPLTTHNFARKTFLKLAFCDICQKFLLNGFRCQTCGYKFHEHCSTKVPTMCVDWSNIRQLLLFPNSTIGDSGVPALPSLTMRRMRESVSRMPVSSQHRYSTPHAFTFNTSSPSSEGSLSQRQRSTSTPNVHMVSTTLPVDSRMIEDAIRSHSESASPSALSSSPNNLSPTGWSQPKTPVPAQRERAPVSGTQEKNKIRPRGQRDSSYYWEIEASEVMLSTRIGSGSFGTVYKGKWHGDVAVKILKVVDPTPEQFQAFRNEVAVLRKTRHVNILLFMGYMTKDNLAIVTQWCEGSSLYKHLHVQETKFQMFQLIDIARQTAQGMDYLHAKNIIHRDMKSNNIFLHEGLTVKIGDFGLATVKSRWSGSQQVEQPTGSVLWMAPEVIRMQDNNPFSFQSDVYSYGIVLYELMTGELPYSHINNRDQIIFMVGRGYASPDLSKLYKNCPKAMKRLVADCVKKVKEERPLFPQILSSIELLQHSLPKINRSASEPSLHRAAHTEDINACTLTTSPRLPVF
Procedure, shortened: (§1)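 Human c-Raf (5–10 mU) was run in 25 mM Tris pH 7.5 with 0.02 mM EGTA, 10 mM Mg acetate and 0.66 mg/mL myelin basic protein as substrate. The reaction was started with Mg–[γ-33P]ATP (about 500 cpm/pmol; ATP concentration not stated) and run 40 min at room temperature. It was stopped with 3% phosphoric acid, spotted on P30 filtermat, washed in 75 mM phosphoric acid and methanol, and scintillation counted.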

[4] = target: Serine/threonine-protein kinase B-raf (Homo sapiens, UniProt P15056, V600E); assay: Inhibition of BRAF V600E mutant
Serine/threonine-protein kinase B-raf, sequence (P15056 2-766 V600E limits assumed): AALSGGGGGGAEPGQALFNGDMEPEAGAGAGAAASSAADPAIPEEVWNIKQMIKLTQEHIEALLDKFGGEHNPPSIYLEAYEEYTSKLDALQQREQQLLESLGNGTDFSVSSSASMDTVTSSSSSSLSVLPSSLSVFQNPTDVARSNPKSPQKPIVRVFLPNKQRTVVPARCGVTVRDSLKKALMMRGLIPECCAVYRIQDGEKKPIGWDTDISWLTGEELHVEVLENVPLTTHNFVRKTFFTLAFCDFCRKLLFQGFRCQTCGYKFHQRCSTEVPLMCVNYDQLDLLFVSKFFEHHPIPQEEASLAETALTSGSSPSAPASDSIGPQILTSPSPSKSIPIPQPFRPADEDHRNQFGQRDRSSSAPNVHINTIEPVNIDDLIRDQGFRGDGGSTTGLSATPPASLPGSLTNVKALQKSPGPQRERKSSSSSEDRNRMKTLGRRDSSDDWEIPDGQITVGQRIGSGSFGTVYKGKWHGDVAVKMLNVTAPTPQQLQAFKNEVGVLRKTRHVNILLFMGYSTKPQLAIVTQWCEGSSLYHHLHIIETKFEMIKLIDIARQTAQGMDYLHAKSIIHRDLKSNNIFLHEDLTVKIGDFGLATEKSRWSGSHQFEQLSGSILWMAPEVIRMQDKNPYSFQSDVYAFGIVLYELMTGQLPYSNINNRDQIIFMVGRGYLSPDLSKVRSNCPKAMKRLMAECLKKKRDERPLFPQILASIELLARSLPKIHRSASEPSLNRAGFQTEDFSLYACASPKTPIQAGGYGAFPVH

[5] = target: T2, RAF proto-oncogene serine/threonine-protein kinase; assay: Inhibition of human CRAF using [gamma-33P]ATP at 10 uM after 40 mins by scintillation counting; procedure, shortened: as §1
[6] = target: Mitogen-activated protein kinase 1 (Homo sapiens) (UniProt P28482); assay: Inhibition of ERK2 at 10 uM
[7] = target: T1, Serine/threonine-protein kinase mTOR; assay: Inhibition of MTOR at 10 uM
[8] = target: Vascular endothelial growth factor receptor 2 (Homo sapiens) (UniProt P35968); assay: Inhibition of KDR at 10 uM
[9] = target: Macrophage colony-stimulating factor 1 receptor (Homo sapiens) (UniProt P07333); assay: Inhibition of FMS at 10 uM
[10] = target: Aurora kinase A (Homo sapiens) (UniProt O14965); assay: Inhibition of Aurora-A at 10 uM
Aurora kinase A (Homo sapiens), sequence (O14965 whole entry): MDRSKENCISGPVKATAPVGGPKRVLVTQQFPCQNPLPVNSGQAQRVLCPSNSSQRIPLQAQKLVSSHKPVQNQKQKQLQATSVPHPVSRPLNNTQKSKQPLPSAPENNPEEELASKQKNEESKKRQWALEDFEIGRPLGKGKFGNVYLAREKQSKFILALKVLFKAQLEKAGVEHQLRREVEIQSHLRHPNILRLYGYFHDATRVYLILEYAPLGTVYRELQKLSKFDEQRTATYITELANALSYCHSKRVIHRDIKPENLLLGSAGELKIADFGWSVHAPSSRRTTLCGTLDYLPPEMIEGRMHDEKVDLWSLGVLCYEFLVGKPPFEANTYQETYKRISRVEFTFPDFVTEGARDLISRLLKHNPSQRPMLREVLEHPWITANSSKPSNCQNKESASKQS

[11] = target: Epidermal growth factor receptor (Homo sapiens) (UniProt P00533); assay: Inhibition EGFR at 10 uM
[12] = target: Receptor-type tyrosine-protein kinase FLT3 (Homo sapiens) (UniProt P36888); assay: Inhibition of FLT3 at 10 uM
[13] = test system: Serine/threonine-protein kinase B-raf (Homo sapiens), P15056 [V600E]; assay: Inhibition of BRAF V599E mutant at 10 uM
Serine/threonine-protein kinase B-raf (Homo sapiens), P15056 [V600E], sequence (P15056 whole entry V600E): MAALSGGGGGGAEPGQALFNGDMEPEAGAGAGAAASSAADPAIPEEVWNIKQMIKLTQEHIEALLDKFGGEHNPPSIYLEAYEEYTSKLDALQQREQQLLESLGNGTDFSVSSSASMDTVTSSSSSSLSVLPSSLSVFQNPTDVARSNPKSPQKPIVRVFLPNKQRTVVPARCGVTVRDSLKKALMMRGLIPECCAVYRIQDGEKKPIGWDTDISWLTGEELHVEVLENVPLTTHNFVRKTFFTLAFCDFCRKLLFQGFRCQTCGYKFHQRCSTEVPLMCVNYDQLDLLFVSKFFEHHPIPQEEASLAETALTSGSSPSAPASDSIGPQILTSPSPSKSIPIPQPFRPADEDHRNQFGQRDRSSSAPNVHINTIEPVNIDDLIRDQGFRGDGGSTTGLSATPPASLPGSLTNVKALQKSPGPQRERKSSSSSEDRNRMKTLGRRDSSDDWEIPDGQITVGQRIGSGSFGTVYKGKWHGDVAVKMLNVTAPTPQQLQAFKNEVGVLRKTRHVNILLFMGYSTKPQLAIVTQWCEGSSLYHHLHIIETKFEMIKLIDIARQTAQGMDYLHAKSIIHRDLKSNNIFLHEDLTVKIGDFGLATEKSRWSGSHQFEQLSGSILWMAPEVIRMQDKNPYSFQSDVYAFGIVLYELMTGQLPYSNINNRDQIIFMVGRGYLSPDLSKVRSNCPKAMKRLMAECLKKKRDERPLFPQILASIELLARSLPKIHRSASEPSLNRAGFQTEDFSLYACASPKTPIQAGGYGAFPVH

[14] = target: Tyrosine-protein kinase Lyn (Homo sapiens) (UniProt P07948); assay: Inhibition of LYN at 10 uM
[15] = target: Proto-oncogene tyrosine-protein kinase ROS (Homo sapiens) (UniProt P08922); assay: Inhibition of ROS at 10 uM
[16] = target: Focal adhesion kinase 1 (Homo sapiens) (UniProt Q05397); assay: Inhibition of FAK at 10 uM
[17] = target: T3, Phosphatidylinositol 4,5-bisphosphate 3-kinase catalytic subunit alpha isoform (Homo sapiens, UniProt P42336); assay: Inhibition of PI3Kalpha
T3 sequence (P42336 whole entry, canonical isoform): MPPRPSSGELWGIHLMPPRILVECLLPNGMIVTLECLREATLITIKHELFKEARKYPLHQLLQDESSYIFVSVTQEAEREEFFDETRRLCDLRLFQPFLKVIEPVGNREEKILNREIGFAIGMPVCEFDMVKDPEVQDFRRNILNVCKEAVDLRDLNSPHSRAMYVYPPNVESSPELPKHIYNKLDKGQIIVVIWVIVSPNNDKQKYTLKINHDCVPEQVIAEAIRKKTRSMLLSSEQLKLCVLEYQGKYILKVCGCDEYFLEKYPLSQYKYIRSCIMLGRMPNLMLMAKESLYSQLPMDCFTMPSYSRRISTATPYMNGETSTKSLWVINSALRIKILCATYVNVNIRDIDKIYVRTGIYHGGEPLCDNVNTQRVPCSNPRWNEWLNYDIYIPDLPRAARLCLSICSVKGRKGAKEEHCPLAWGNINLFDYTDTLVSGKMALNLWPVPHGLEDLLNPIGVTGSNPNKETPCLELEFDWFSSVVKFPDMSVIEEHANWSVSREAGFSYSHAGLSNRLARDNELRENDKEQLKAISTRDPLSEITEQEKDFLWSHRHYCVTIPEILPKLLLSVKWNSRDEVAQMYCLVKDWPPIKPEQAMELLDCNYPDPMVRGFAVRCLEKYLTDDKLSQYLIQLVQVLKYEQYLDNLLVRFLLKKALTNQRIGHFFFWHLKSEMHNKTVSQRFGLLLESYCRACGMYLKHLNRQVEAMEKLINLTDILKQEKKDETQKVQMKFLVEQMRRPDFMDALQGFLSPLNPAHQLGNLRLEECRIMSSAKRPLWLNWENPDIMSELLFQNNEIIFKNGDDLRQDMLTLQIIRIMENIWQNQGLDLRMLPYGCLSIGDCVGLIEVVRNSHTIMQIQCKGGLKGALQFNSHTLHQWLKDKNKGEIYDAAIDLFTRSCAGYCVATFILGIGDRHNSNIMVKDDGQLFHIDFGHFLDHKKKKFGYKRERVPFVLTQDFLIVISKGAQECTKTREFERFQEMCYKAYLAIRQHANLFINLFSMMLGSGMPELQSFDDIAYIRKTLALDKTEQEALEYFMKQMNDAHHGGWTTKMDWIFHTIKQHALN

[18] = target: Mitogen-activated protein kinase 8 (Homo sapiens) (UniProt P45983); assay: Inhibition of JNK1 at 10 uM
Mitogen-activated protein kinase 8 (Homo sapiens), sequence (P45983 whole entry): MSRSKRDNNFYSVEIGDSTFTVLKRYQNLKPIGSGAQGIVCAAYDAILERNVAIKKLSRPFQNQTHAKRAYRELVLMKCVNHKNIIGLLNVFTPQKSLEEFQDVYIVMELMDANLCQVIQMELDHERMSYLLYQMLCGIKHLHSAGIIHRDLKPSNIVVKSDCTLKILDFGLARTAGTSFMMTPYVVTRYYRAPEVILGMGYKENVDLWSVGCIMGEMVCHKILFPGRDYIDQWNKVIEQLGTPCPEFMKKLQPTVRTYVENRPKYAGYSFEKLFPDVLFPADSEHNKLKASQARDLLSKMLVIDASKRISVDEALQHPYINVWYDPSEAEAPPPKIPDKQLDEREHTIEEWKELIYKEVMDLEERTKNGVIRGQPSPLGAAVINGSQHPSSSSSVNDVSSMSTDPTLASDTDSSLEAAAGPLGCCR

[19] = target: Mast/stem cell growth factor receptor Kit (Homo sapiens) (UniProt P10721); assay: Inhibition of cKIT at 10 uM
[20] = target: ALK tyrosine kinase receptor (Homo sapiens) (UniProt Q9UM73); assay: Inhibition of Alk at 10 uM
[21] = target: Macrophage-stimulating protein receptor (Homo sapiens) (UniProt Q04912); assay: Inhibition of RON at 10 uM
[22] = target: Mitogen-activated protein kinase 14 (Homo sapiens) (UniProt Q16539); assay: Inhibition of p38alpha at 10 uM
[23] = target: Tyrosine-protein kinase JAK3 (Homo sapiens) (UniProt P52333); assay: Inhibition of JAK3 at 10 uM
[24] = target: Hepatocyte growth factor receptor (Homo sapiens) (UniProt P08581); assay: Inhibition of cMet at 10 uM
[25] = target: T3, Phosphatidylinositol 4,5-bisphosphate 3-kinase catalytic subunit alpha isoform; assay: Inhibition of PI3Kalpha at 10 uM
[26] = target: Insulin-like growth factor 1 receptor (Homo sapiens) (UniProt P08069); assay: Inhibition of IGF1R at 10 uM
[27] = target: Tyrosine-protein kinase Lck (Homo sapiens) (UniProt P06239); assay: Inhibition of LCK at 10 uM
[28] = target: Fibroblast growth factor receptor 2 (Homo sapiens) (UniProt P21802); assay: Inhibition of FGFR2 at 10 uM
[29] = target: Cyclin-dependent kinase 1/cyclin B1 (Homo sapiens) (UniProt P06493+P14635); assay: Inhibition of CDK1/Cyclin B at 10 uM; type: protein-complex assay
[30] = target: Dual specificity mitogen-activated protein kinase kinase 1 (Homo sapiens) (UniProt Q02750); assay: Inhibition of MEK1 at 10 uM
[31] = target: Mitogen-activated protein kinase 10 (Homo sapiens) (UniProt P53779); assay: Inhibition of JNK3 at 10 uM
[32] = target: Cyclin-dependent kinase 2/cyclin E1 (Homo sapiens) (UniProt P24864+P24941); assay: Inhibition of CDK2/Cyclin E at 10 uM; type: protein-complex assay
[33] = target: Proto-oncogene tyrosine-protein kinase Src (Homo sapiens) (UniProt P12931); assay: Inhibition cSRC at 10 uM
[34] = target: Serine/threonine-protein kinase PLK1 (Homo sapiens) (UniProt P53350); assay: Inhibition of PLK1 at 10 uM
[35] = target: Tyrosine-protein kinase SYK (Homo sapiens) (UniProt P43405); assay: Inhibition of SYK at 10 uM
[36] = target: Glycogen synthase kinase-3 beta (Homo sapiens) (UniProt P49841); assay: Inhibition of GSK3-beta at 10 uM
Glycogen synthase kinase-3 beta (Homo sapiens), sequence (P49841 whole entry, looked up): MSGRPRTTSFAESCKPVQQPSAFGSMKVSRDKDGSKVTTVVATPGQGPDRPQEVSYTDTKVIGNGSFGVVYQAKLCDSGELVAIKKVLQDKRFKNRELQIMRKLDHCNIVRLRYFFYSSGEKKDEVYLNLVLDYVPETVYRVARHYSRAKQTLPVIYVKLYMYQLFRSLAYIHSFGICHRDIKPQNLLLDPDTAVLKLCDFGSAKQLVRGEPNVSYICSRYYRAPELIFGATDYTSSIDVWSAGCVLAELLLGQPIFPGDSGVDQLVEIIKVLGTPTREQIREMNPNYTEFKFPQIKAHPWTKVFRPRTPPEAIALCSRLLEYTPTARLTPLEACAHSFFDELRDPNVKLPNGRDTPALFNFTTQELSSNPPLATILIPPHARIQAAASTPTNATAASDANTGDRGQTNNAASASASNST

[37] = target: Tyrosine-protein kinase ABL1 (Homo sapiens) (UniProt P00519); assay: Inhibition of Abl1 at 10 uM
[38] = target: Fibroblast growth factor receptor 3 (Homo sapiens) (UniProt P22607); assay: Inhibition of FGFR3 at 10 uM
[39] = target: BDNF/NT-3 growth factors receptor (Homo sapiens) (UniProt Q16620); assay: Inhibition of TRKB at 10 uM
[40] = target: RAC-alpha serine/threonine-protein kinase (Homo sapiens) (UniProt P31749); assay: Inhibition of AKT1 at 10 uM
RAC-alpha serine/threonine-protein kinase (Homo sapiens), sequence (P31749 whole entry): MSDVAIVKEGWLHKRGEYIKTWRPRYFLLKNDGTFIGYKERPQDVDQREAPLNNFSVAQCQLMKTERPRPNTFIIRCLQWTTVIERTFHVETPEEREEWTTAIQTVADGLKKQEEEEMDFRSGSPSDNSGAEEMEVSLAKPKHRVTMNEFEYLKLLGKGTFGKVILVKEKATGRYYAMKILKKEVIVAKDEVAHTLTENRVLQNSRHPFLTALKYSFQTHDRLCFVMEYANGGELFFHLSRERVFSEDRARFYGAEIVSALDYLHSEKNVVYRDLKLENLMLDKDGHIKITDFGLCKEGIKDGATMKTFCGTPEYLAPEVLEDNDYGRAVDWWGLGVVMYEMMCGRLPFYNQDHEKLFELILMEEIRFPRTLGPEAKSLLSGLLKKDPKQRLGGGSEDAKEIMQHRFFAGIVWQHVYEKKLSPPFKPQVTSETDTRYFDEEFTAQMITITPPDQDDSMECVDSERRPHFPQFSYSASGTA

## Cc1cn(-c2cc(C(=O)Nc3ccc(C4=Nc5cnn(Cc6ccccc6)c5NC(=O)C4)cc3)cc(C(F)(F)F)c2)cn1
[1]
  GI50: > 30 µM
U-937
  GI50: > 30 µM

## O=c1cc(N2CCOCC2)oc2c(-c3ccccc3)cccc12 [LY-294002]
[2]
  IC50: 6.8 µM

## COc1ccc(Cn2ncc3c2NC(=O)CC(c2cccc(NC(=O)Nc4ccc(Cl)cc4)c2)=N3)cc1
[1]
  GI50: 0.64 µM
U-937
  GI50: 0.58 µM

## Cc1cn(-c2cc(NC(=O)Nc3ccc(C4=Nc5cnn(Cc6ccccc6)c5NC(=O)C4)cc3)cc(C(F)(F)F)c2)cn1
[1]
  GI50: > 30 µM
U-937
  GI50: > 30 µM

## O=C1CC(c2cccc(NC(=O)Nc3ccc(Cl)cc3)c2)=Nc2cn[nH]c2N1
[1]
  GI50: > 30 µM
U-937
  GI50: > 30 µM

## COc1ccc(Cn2ncc3c2NC(=O)CC(c2cccc(NC(=O)Nc4cccc(Cl)c4)c2)=N3)cc1
[1]
  GI50: 0.91 µM
U-937
  GI50: 0.63 µM

## O=C1CC(c2ccc(NC(=O)Nc3ccc(Cl)c(C(F)(F)F)c3)cc2)=Nc2cnn(Cc3ccccc3)c2N1
[1]
  GI50: 1.19 µM
U-937
  GI50: 8.68 µM

## COc1ccc(Cn2ncc3c2NC(=O)CC(c2cccc(NC(=O)Nc4cccc(C(F)(F)F)c4)c2)=N3)cc1
[1]
  GI50: 0.25 µM
U-937
  GI50: 0.28 µM

## O=C1CC(c2cccc(NC(=O)Nc3ccc(Cl)c(Cl)c3)c2)=Nc2cn[nH]c2N1
[1]
  GI50: > 30 µM
U-937
  GI50: > 30 µM

## O=C1CC(c2cccc(NC(=O)c3ccc(N4CCOCC4)c(C(F)(F)F)c3)c2)=Nc2cnn(Cc3ccccc3)c2N1
[1]
  GI50: 2.91 µM
U-937
  GI50: 1.75 µM

## O=C1CC(c2ccc(NC(=O)c3ccc(Cl)c(C(F)(F)F)c3)cc2)=Nc2cnn(Cc3ccccc3)c2N1
[1]
  GI50: 13.1 µM
U-937
  GI50: 0.06 µM

## COc1ccc(Cn2ncc3c2NC(=O)CC(c2cccc(NC(=O)Nc4cc(Cl)cc(Cl)c4)c2)=N3)cc1
[1]
  GI50: 0.78 µM
U-937
  GI50: 6.48 µM

## COc1ccc(Cn2ncc3c2NC(=O)CC(c2cccc(NC(=O)Nc4ccc(C(F)(F)F)cc4)c2)=N3)cc1
[1]
  GI50: 0.77 µM
U-937
  GI50: 0.11 µM

## O=C1CC(c2cccc(NC(=O)Nc3ccc(Cl)c(C(F)(F)F)c3)c2)=Nc2cnn(Cc3ccccc3)c2N1
[1]
  GI50: 4.45 µM
[3]
  IC50: 0.668 µM
U-937
  GI50: 7.31 µM
[4]
  IC50: Not Active

## O=C1CC(c2cccc(NC(=O)c3cc(N4CCOCC4)cc(C(F)(F)F)c3)c2)=Nc2cnn(Cc3ccccc3)c2N1
[1]
  GI50: > 30 µM
U-937
  GI50: > 30 µM

## CNC(=O)c1cc(Oc2ccc(NC(=O)Nc3ccc(Cl)c(C(F)(F)F)c3)cc2)ccn1 [SORAFENIB]
[1]
  GI50: 5.58 µM
U-937
  GI50: 2.85 µM

## O=C1CC(c2ccc(NC(=O)Nc3ccc(Cl)c(C(F)(F)F)c3)cc2)=Nc2cn[nH]c2N1
[1]
  GI50: > 30 µM
U-937
  GI50: > 30 µM

## O=C1CC(c2cccc(NC(=O)c3ccc(Cl)c(C(F)(F)F)c3)c2)=Nc2cnn(Cc3ccccc3)c2N1
[5]
  inhibition: 92.9%
[6]
  inhibition: 0%
[7]
  inhibition: 0%
[8]
  inhibition: 0%
[9]
  inhibition: 0.5%
[10]
  inhibition: 6.5%
[1]
  GI50: 0.43 µM
[11]
  inhibition: 1.6%
[12]
  inhibition: 19.3%
[13]
  inhibition: 85.6%
[14]
  inhibition: 4.6%
[15]
  inhibition: 0%
[16]
  inhibition: 0%
[17]
  IC50: 2.15 µM
[18]
  inhibition: 0%
[19]
  inhibition: 3.6%
[20]
  inhibition: 0%
[21]
  inhibition: 4.4%
[3]
  IC50: 0.961 µM
U-937
  GI50: 0.06 µM
[22]
  inhibition: 0%
[23]
  inhibition: 0%
[24]
  inhibition: 1.3%
[25]
  inhibition: 75.2%
[4]; read-out: IC50
  IC50: 0.655 µM
[26]
  inhibition: 1.9%
[27]
  inhibition: 5.6%
[28]
  inhibition: 0%
[29]
  inhibition: 7%
[30]
  inhibition: 0%
[31]
  inhibition: 0%
[32]
  inhibition: 0.9%
[33]
  inhibition: 4.3%
[34]
  inhibition: 0%
[35]
  inhibition: 0%
[36]
  inhibition: 17.8%
[37]
  inhibition: 0%
[38]
  inhibition: 0%
[39]
  inhibition: 0.2%
[40]
  inhibition: 0%

## Cc1cn(-c2cc(C(=O)Nc3cccc(C4=Nc5cnn(Cc6ccccc6)c5NC(=O)C4)c3)cc(C(F)(F)F)c2)cn1
[1]
  GI50: > 30 µM
U-937
  GI50: > 30 µM

## COc1ccc(Cn2ncc3c2NC(=O)CC(c2cccc(NC(=O)Nc4cc(N5CCOCC5)cc(C(F)(F)F)c4)c2)=N3)cc1
[1]
  GI50: 3.32 µM
U-937
  GI50: > 30 µM

## O=C1CC(c2ccc(NC(=O)c3ccc(N4CCOCC4)c(C(F)(F)F)c3)cc2)=Nc2cnn(Cc3ccccc3)c2N1
[1]
  GI50: 16.4 µM
U-937
  GI50: 0.21 µM

## O=C1CC(c2ccc(NC(=O)Nc3cccc(Cl)c3)cc2)=Nc2cnn(Cc3ccccc3)c2N1
[1]
  GI50: 2.07 µM
U-937
  GI50: 0.67 µM

## COc1ccc(Cn2ncc3c2NC(=O)CC(c2cccc(NC(=O)Nc4ccc(Cl)c(Cl)c4)c2)=N3)cc1
[1]
  GI50: 3.86 µM
U-937
  GI50: 14.9 µM

## COc1ccc(Cn2ncc3c2NC(=O)CC(c2ccc(NC(=O)Nc4ccc(Cl)c(C(F)(F)F)c4)cc2)=N3)cc1
[1]
  GI50: 3.93 µM
U-937
  GI50: 7.29 µM
